Measured values from ChEMBL document CHEMBL1773039, “Structure-Activity Study of Dihydrocinnamic Acids and Discovery of the Potent FFA1 (GPR40) Agonist TUG-469” (ACS Med Chem Lett, 2010).
Activity calls are given as the source filed them. The rule behind the calls is not given here.

What was measured:
[1] = molecular target: T1, Peroxisome proliferator-activated receptor gamma (Homo sapiens) (UniProt P37231); experiment: Transactivation of human PPARgamma ligand binding domain transfected in mouse embryo fibroblasts at 100 uM after 18 hrs analyzed by photinus and renilla luciferase activity by luminometry relative to 1 uM rosiglitazone
T1 sequence (whole entry): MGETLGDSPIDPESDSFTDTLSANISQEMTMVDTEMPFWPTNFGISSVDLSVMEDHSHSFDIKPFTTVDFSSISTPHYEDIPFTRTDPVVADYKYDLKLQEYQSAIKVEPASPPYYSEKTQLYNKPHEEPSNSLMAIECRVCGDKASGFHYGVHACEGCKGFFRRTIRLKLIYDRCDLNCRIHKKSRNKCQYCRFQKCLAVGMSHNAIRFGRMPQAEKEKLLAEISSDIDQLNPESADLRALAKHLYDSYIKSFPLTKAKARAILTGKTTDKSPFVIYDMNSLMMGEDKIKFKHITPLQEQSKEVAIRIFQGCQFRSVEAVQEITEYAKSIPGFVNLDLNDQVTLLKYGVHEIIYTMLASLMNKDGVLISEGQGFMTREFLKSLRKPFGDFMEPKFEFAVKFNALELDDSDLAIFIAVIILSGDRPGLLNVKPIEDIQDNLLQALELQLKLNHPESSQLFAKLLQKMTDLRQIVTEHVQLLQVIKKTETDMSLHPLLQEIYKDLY

[2] = molecular target: T2, Free fatty acid receptor 1 (Homo sapiens, UniProt O14842); experiment: Agonist activity at human FFA1 transfected in 1321N1 cells assessed as calcium mobilization by microplate assay relative to 10 uM TUG-20; assay type: functional, cell-based
Outline: (§1)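 Calcium mobilization in hFFA1-expressing cells was measured as full concentration-response curves and reported as pEC50. Efficacy is % of the response to 10 μM of the reference agonist.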

[3] = molecular target: Free fatty acid receptor 3 (Homo sapiens) (UniProt O14843); experiment: Agonist activity at human GPR41 in HEK293 cells
Homo sapiens = species: Homo sapiens; experiment: Selectivity for human FFA1 over human PPARgamma
[4] = molecular target: T1, Peroxisome proliferator-activated receptor gamma (Homo sapiens); experiment: Transactivation of human PPARgamma ligand binding domain transfected in mouse embryo fibroblasts assessed as renilla luciferase activity at 1 uM after 18 hrs by luminometry relative to 1 uM rosiglitazone
[5] = molecular target: T2, Free fatty acid receptor 1; experiment: Agonist activity at human FFA1 transfected in 1321N1 cells assessed as calcium mobilization by microplate assay; assay type: functional, cell-based; outline: as §1
[6] = molecular target: Free fatty acid receptor 2 (Homo sapiens) (UniProt O15552); experiment: Agonist activity at human GPR43 in HEK293 cells
[7] = molecular target: T2, Free fatty acid receptor 1; experiment: Agonist activity at human FFA1 transfected in 1321N1 cells under serum-free condition after 1 hr by dose response curve/dynamic mass redistribution optical biosensor assay; assay type: functional, cell-based
Outline: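 hFFA1-transfected 1321N1 cells were exposed to a range of agonist concentrations. Label-free dynamic mass redistribution was tracked over time as the resonant wavelength shift (pm), a read-out of receptor activation. pEC50 was taken from concentration-response curves of this signal.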

[8] = molecular target: T2, Free fatty acid receptor 1; experiment: Agonist activity at human FFA1 transfected in 1321N1 cells assessed as calcium mobilization by microplate assay relative to linoleic acid; assay type: functional, cell-based

Chain of Free fatty acid receptor 3 (Homo sapiens) (O14843 whole entry, looked up): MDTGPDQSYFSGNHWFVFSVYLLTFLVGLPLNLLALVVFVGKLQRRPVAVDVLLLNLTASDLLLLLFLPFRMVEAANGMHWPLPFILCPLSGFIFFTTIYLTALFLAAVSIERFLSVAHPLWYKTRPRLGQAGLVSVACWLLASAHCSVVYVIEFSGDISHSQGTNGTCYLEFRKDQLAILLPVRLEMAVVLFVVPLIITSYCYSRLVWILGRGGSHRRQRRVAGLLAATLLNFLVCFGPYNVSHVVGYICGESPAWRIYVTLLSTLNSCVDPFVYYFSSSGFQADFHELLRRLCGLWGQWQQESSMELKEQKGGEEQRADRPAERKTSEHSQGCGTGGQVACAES
Chain of Free fatty acid receptor 2 (Homo sapiens) (O15552 whole entry, looked up): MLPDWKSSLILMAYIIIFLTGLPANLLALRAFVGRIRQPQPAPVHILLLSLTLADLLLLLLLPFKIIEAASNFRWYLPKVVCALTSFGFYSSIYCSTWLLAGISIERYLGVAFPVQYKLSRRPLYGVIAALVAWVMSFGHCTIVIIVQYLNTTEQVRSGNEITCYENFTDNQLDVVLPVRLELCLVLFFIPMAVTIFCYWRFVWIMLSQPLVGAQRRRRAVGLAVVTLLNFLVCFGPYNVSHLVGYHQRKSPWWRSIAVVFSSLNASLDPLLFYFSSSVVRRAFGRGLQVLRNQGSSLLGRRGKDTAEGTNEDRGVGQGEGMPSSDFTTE
T2 sequence (O14842 whole entry): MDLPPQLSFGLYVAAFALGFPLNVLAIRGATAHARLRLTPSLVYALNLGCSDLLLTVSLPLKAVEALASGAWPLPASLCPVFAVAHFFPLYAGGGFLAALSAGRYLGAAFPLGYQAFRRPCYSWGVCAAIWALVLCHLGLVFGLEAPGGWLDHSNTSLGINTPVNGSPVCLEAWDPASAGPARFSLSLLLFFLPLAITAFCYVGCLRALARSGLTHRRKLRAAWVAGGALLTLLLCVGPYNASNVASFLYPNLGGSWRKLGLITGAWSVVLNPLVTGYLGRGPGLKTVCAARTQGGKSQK

Row | SMILES | Activity [1] | Efficacy [2] | Activity [3] | fold change (FC) (Homo sapiens) | Activity [4] | EC50 [5] | Activity [6] | EC50 [7] | Activity [8]
1 | O=C(O)CCc1ccc(CNc2ccccc2)cc1 | inactive | 101% | inactive | > 100 | inactive | 21400 nM | inactive |  | 
2 | O=C(O)CCc1ccc(OCc2ccc(Br)cc2)cc1 |  | 98% | inactive | > 100 | inactive | 550 nM | inactive |  | 
3 | O=C(O)CCc1ccc(OCc2ccc(Oc3ccccc3)cc2)cc1 | 23% | 98% | inactive | > 100 | inactive | 204 nM | inactive |  | 
4 | O=C(O)CCc1ccc(OCc2ccccc2)c(I)c1 | 42% | 81% | inactive | > 100 | inactive | 12600 nM | inactive |  | 
5 | O=C(O)CCc1ccc(COc2ccccc2)cc1 | inactive | 88% | inactive | > 100 | inactive | 6310 nM | inactive |  | 
6 | O=C(O)CCc1ccc(C#Cc2ccccc2)cc1 |  | 108% | inactive | > 100 | inactive | 200 nM | inactive |  | 
7 | O=C(O)CCc1ccc(OCc2ccccc2-c2ccccc2)cc1 |  |  | inactive | > 100 | inactive |  | inactive |  | 
8 | O=C(O)CCc1ccc2oc(-c3ccccc3)cc2c1 | inactive | 92% | inactive | > 100 | inactive | 2450 nM | inactive |  | 
9 | O=C(O)CCc1ccc(NCc2cccc(C(F)(F)F)c2)cc1 |  | 102% | inactive | > 100 | inactive | 186 nM | inactive |  | 
10 | O=C(O)CCc1ccc(OCc2ccccc2Br)cc1 |  | 99% | inactive | > 100 | inactive | 447 nM | inactive |  | 
11 | Cc1ccc(-c2cccc(COc3ccc(CCC(=O)O)cc3)c2)cc1 | 15% | 86% | inactive | > 100 | inactive | 490 nM | inactive |  | 
12 | O=C(O)CCc1ccc(OCc2ccccc2)cc1 [BENZYLOXYPHENYLPROPANOIC ACID] | 7% |  | inactive |  | inactive | 457 nM | inactive | 832 nM | 123%
13 | N#Cc1cccc(COc2ccc(CCC(=O)O)cc2)c1 |  | 102% | inactive | > 100 | inactive | 525 nM | inactive |  | 
14 | O=C(O)CCc1ccc(CCc2ccccc2)cc1 |  | 116% | inactive | > 100 | inactive | 3630 nM | inactive |  | 
15 | O=C(O)CCc1ccc(NCc2ccccc2)cc1 | 7% | 89% | inactive | > 100 | inactive | 759 nM | inactive |  | 
16 | O=C(O)CCc1ccc(OCc2ccc(-c3ccccc3)cc2)cc1 | inactive | 97% | inactive | > 100 | inactive | 912 nM | inactive |  | 
17 | CC(Oc1ccc(CCC(=O)O)cc1)c1ccccc1 (stereo unspecified) |  | 106% | inactive | > 100 | inactive | 3310 nM | inactive |  | 
18 | O=C(O)CCc1ccc(NCc2ccc(-c3ccccc3)cc2)cc1 | 23% | 92% | inactive | > 100 | inactive | 417 nM | inactive |  | 

Now from value to compound:

Row | Activity [1] | Efficacy [2] | Activity [3] | fold change (FC) (Homo sapiens) | Activity [4] | EC50 [5] | Activity [6] | EC50 [7] | Activity [8] | SMILES
19 | 33% | 101% | inactive | > 100 | inactive | 53.7 nM | inactive |  |  | O=C(O)CCc1ccc(NCc2cccc(-c3ccccc3)c2)cc1
20 |  | 103% |  |  |  | 178 nM |  |  |  | Cc1cc(Oc2ncc(C(F)(F)F)cc2Cl)ccc1CC1SC(=O)NC1=O (stereo unspecified)
21 | 27% | 110% | inactive | > 100 | inactive | 174 nM | inactive |  |  | O=C(O)CCc1ccc(NCc2cccc(Br)c2)cc1
22 |  | 103% | inactive | > 100 | inactive | 83.2 nM | inactive |  |  | O=C(O)CCc1ccc(OCc2cccc(C(F)(F)F)c2)cc1
23 | 31% | 92% | inactive | > 100 | inactive | 126 nM | inactive |  |  | Cc1ccc(-c2cccc(CNc3ccc(CCC(=O)O)cc3)c2)cc1
24 | 51% | 109% | inactive | > 100 | inactive | 69.2 nM | inactive |  |  | COc1ccccc1-c1cccc(CNc2ccc(CCC(=O)O)cc2)c1
25 | 34% | 100% | inactive | > 100 | inactive | 182 nM | inactive |  |  | O=C(O)CCc1ccc(NCc2ccc(Oc3ccccc3)cc2)cc1
26 | 51% | 98% | inactive | > 100 | inactive | 57.5 nM | inactive |  |  | O=C(O)CCc1ccc(OCc2cccc(Oc3ccccc3)c2)cc1
27 | 19% | 99% | inactive | > 100 | inactive | 89.1 nM | inactive |  |  | O=C(O)CCc1ccc(OCc2cccc(Br)c2)cc1
28 | 54% | 103% |  |  |  | 28.8 nM |  | 87.1 nM |  | O=C(O)CCc1ccc(NCc2cccc(Oc3ccccc3)c2)cc1 [GW9508]
29 | 25% | 105% | inactive | > 100 | inactive | 135 nM | inactive |  |  | O=C(O)CCc1ccc(OCc2cccc(-c3ccccc3)c2)cc1
30 | 37% | 105% | inactive | > 100 | inactive | 120 nM | inactive |  |  | COc1ccccc1-c1cccc(COc2ccc(CCC(=O)O)cc2)c1
